From PubChem BioAssay
The list is not random: actives were taken first. Their share in the collection is about 1.5%.
aDG glyco up – increases alpha dystroglycan glycosylation; Pro5-aDG cells, alpha-DG glycosylation AlphaScreen (IIH6); 0% Pro5, 100% B10-LARGE cell signal; 360,000 tested, 0.22% active; AID 624168; activation, % at 10 µM;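 active = activation of at least 8% versus controls, or a plate z-score of at least 8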;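 also: Pro5 are CHO cells carrying HIG-tagged alpha-DG that lacks glycosylation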
NR1D1 modulator – modulates human Rev-erb alpha binding to DNA | P20393 | 370,000 tested, 0.79% active | activity, % at 10 µM | Rev-erbα–FITC-DNA binding, fluorescence polarization, 90 min | AID 1259318;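 active = activity above about 14%, limit read from the data; passing the limit was not always enough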;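 also: 0% = DMSO wells with 35 nM protein and 100% = DMSO wells with 750 nM protein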
Target sequence (P20393 whole entry, looked up): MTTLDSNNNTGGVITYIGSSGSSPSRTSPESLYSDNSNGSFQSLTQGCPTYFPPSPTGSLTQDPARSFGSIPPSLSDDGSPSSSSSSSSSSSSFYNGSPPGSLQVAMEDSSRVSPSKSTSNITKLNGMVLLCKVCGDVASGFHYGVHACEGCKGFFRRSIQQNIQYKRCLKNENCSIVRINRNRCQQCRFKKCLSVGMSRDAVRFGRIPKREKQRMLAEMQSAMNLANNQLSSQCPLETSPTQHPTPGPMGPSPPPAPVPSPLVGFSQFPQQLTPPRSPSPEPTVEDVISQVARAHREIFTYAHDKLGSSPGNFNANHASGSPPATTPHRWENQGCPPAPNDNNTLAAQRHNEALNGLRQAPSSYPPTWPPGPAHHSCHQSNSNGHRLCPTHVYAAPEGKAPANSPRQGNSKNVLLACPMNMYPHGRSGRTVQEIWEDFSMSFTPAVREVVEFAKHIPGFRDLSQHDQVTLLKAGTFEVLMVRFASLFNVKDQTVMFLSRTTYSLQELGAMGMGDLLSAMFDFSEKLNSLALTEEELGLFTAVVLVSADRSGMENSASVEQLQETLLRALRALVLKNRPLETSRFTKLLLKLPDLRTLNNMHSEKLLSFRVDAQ
HNF4A DNA FP – change in binding of human HNF4 alpha to DNA; P41235; HNF4a-FITC DNA binding, fluorescence polarization, 1 h; activity change, % at 10 µM; 360,000 tested, 0.3% active; AID 1224865; in the data active = activity change above about 30%, passing the limit was not always enough
CSN inh – inhibitors of human CSN-mediated cullin deneddylation; 360,000 tested, 0.38% active; Purified CSN, SCF-Nedd8-OG deneddylation, fluorescence polarization; inhibition, % at 12.5 µM; Q92905;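 active = pattern-corrected inhibition above about 35%, with an unprinted fluorescence ratio check between 0.5 and 1.5, limit read from the data, passing the limit was not always enough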;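 also: 0% = enzyme with substrate and 100% = substrate without enzyme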
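Test system: purified human Csn5 enzyme expressed in HEK293T cells. Amount: 0.24 nM enzyme. Reagent: SCFSkp2-Nedd8OG substrate at 10 nM final. Schedule: 90 min incubation of compound, enzyme and substrate at room temperature. Detection: fluorescence polarization. Read-out: % inhibition of substrate cleavage by Csn5.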
NR1D1 mod conf – confirmation of modulators of human Rev-erb alpha DNA binding | shares compounds with NR1D1 modulator | Rev-erb alpha FITC-DNA binding, fluorescence polarization, 90 min | activation, % at 25 µM | 3,000 tested, 61% active | AID 1259319;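 active = activation at or above a set limit, or at least 3 SD above the negative control mean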;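 also: 0% = 35 nM protein with DMSO and 100% = 750 nM protein high control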
RORg counter – RORgamma DNA-binding activity, dose-response counter-screen; shares compounds with NR1D1 modulator; purified RORgamma protein-FITC-DNA binding, fluorescence polarization; IC50, µM; 910 tested, 8% active;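 active = Compounds whose fitted half-maximal concentration for disrupting protein-DNA binding is below 10 micromolar; the record names Rev-erb in its text, so the target is in doubt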
* hit, by the source's call; . = not tested or not shown.

SMILES	aDG glyco up	NR1D1 modulator	HNF4A DNA FP	CSN inh	NR1D1 mod conf	others
Cc1cc(NC(=O)c2cc(-c3ccccn3)nc3ccc(Br)cc23)no1	-0.1	18.2*	4.0	44.0*	22.0*
Cc1ccc(-c2cc(C(=O)NN=Cc3c(O)ccc4ccccc34)[nH]n2)cc1C	.	22.2*	.	.	15.8*
CCOC(=O)CC[C@@]1(C(=O)OCC)C[C@@H](CC(=O)NCc2ccc(OC)c(OC)c2)C(=O)N2CCCC=C21	.	4.7	.	.	.
Cc1cc2oc(C(=O)Nc3ccc(S(=O)(=O)Nc4ncccn4)cc3)c(C)c2cc1Cl	-0.2	22.2*	-0.7	4.3	-3.8
COc1cccc(-c2nc3sc4c(c3c(=O)[nH]2)CCCCC4)c1	-0.5	26.3*	0.7	-0.6	1.6
CCOc1nc(-c2ccccc2)ccc1-c1noc(-c2ccncc2)n1	0.1	29.3*	2.4	5.4	23.7*
Cn1cc(C2NC(=O)c3ccccc3N2)c2ccccc21 (stereo not drawn)	-0.1	24.8*	0.6	-5.3	17.8*
CCCCCc1ccc(OCCCC[n+]2ccc(C)cc2)c(CCCCC)c1	0.1	21.2*	1.5	0.0	25.2*
Cc1nc2c3cc(F)ccc3n(Cc3ccc(F)cc3)c2s1	0.0	2.8	-3.4	5.5	.
C[C@@H]1C[C@H]2[C@@H](Cc3ccccc3)C(=O)N3[C@H](c4ccccc4)[C@H](C)C[C@H]3[C@@H](Cc3ccccc3)C(=O)N2[C@@H]1c1ccccc1	.	5.2	.	.	.
Cc1nn(-c2ccccc2)c2sc(C(=O)NCCc3ccccc3)cc12	.	-1.3	.	.	.
CC1(C)S[C@@H]2[C@H](NC(=O)[C@H](C(=O)O)c3cccs3)C(=O)N2[C@H]1C(=O)O	.	9.1	.	.	.
COc1ccc2[nH]cc(CCNS(=O)(=O)c3ccc(F)cc3)c2c1	0.5	0.4	1.3	1.0	.
CNc1ccccc1/C(O)=C(\C#N)C(=O)NCc1cccc2ccccc12	.	41.9*	.	.	25.8*
O=[N+]([O-])c1ccc(O)c(-c2cc(C(F)(F)F)nc(-c3ccccc3)n2)c1	-0.2	133.2*	-1.6	-3.0	159.3*	RORg counter=7.96*
CCCNC(=O)c1nn2c(C(F)(F)F)cc(-c3ccccc3)nc2c1Br	-0.1	28.3*	3.1	0.4	21.0*
O=C(N=c1ccn(-c2nc3ccccc3nc2NS(=O)(=O)c2ccccc2)cc1)c1cccs1	0.0	174.2*	6.8	18.0	144.8*	RORg counter=>40
CC(C)c1nc(N(C)S(C)(=O)=O)nc(-c2ccc(F)cc2)c1/C=C/[C@@H](O)C[C@@H](O)CC(=O)O	.	1.1	.	.	.
CC(C)OC(=O)CC(=O)CSc1nc(-c2ccc(F)cc2)cc(-c2ccccc2)c1C#N	0.0	35.9*	0.8	3.2	26.4*
COc1ccc(/C(C)=N/Nc2nncc3ccccc23)cc1	-0.2	5.7	0.0	-7.5	.
Cc1ccccc1NC(=O)CSc1nc(N)c(C#N)c(-c2cccs2)c1C#N	0.3	126.1*	-2.4	-1.8	95.3*
C[n+]1c2cc(N)ccc2cc2ccc(N)cc21	0.2	51.1*	-99.4	-74.0	28.5*	RORg counter=>40
Cc1c(C(=O)Nc2ccncc2)sc2nc(-c3ccc(F)cc3)cn12	0.9	39.0*	21.9	15.0	37.5*	RORg counter=>40
Cc1ccc(C)c(C2NC(=O)c3ccccc3N2)c1 (stereo not drawn)	0.0	2.0	-1.9	-2.5	.
Cc1ccc(S(=O)(=O)Nc2ccc(O)c3ccccc23)c(C)c1	1.6	2.2	-0.2	0.3	.
SMILES	aDG glyco up	NR1D1 modulator	HNF4A DNA FP	CSN inh	NR1D1 mod conf	others
COc1ccc(/C=N/Nc2ncnc3c2[nH]c2ccccc23)c(OC)c1OC	0.0	-23.8	0.6	1.1	.
Cc1ccc(N=Nc2c(=O)[nH]n3c(C)cc(C)nc23)cc1	1.8	17.0*	3.2	-2.0	4.2
O=C(c1c(F)cccc1F)N1CCC(Oc2cccnc2)CC1	.	-1.1	.	.	.
Cn1c(NC(=O)c2ccccc2)nc(Cc2ccccc2)c1-c1ccccc1	.	-10.0	.	.	.
COc1ccc(OC)c(C(=O)CSc2nc3c(c(=O)n(C)c(=O)n3C)n2C(C)C)c1	0.4	37.4*	0.4	6.2	4.5
O=C(Nc1nc2ccccc2n1Cc1ccc(Cl)cc1)c1ccco1	2.0	27.7*	0.5	-4.1	6.9
NS(=O)(=O)c1ccc(CNC(=O)c2cc(-c3cccnc3)nc3ccc(Br)cc23)cc1	0.0	42.8*	4.7	1.6	31.2*	RORg counter=1.26*
CCN(CC)C(=O)CC[C@H]1CC[C@]2(CCCN(CC3CC3)C2)O1	.	1.9	.	.	.
S=C(Nc1ccc(Br)cc1)OCCN1CCCC12CCC(c1ccccc1)CC2 (stereo not drawn)	.	-0.9	.	.	.
CC(C)(C)S(=O)(=O)/C(C#N)=C/c1cccn1S(=O)(=O)c1ccccc1	0.2	16.6*	-2.2	-1.0	10.7*
COC(=O)C1CN(CCc2ccccc2)CCS(=O)(=O)N1Cc1ccc(C(F)(F)F)cc1 (stereo not drawn)	.	4.1	.	.	.
O=C(Nc1ccc(-c2nc3ccccc3[nH]2)cc1)c1ccco1	0.8	.	0.7	-3.5	.
CCOC(=O)C1=CCN(S(=O)(=O)c2cccc(Cl)c2)C1c1cccc(C)c1 (stereo not drawn)	-0.2	17.8*	2.5	-1.8	3.6
COc1ccc(NC(=O)c2cc3c(-c4ccc(OC)c(OC)c4)nn(C)c3s2)cc1OC	-0.2	1.8	-0.8	0.2	.
O=C(Nc1ccc(O)c(-c2nc3ccccc3s2)c1)C1=COCCO1	0.0	494.0*	1.8	-0.3	258.9*	RORg counter=>40
O=C(NNC(=O)c1cc2ccccc2cc1O)Nc1ccc(Br)cc1	1.1	-4.5	-5.3	8.0	.
O=C(NCCC1=CCCCC1)C1CCC(CNc2c(N3CCCCC3)c(=O)c2=O)CC1 (stereo not drawn)	0.1	-5.4	-0.5	-1.6	.
CCOC(=O)[C@]12CCCCC/C=C\1N(Cc1ccc(OC)cc1)C(=O)[C@H]2CC(=O)N1CCCC1	.	6.4	.	.	.
C[C@H](O)[C@@H]1CN2CCc3ccc(N4CCOCC4)cc3[C@@H]2C[C@@H]1N(C)C(=O)c1cccc(Cl)c1	.	-4.0	.	.	.
OC[C@H]1O[C@@H](Oc2ccc(O)cc2)[C@H](O)[C@@H](O)[C@@H]1O	-0.2	3.4	4.5	-2.6	.
Cc1cccc(/C=C\c2nc3ccccc3c(=O)[nH]2)c1	-0.1	7.4	3.5	-8.2	.
COC(=O)[C@]12C[C@H](CC(=O)NCC3CCCCC3)C(=O)N(Cc3cccc4ccccc34)C1=C[C@H](C1CCCC1)O[C@@H]2C	.	3.9	.	.	.
